# Active and inactive are the calls of the source.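 Rule for the calls, unless noted: active = viability at or under a set limit in both replicates, limit being median viability minus 3 SD (cut at about 48% in these data, passing the limit was not always enough); inconclusive = at or under the limit in just one replicate; inactive = at or above the limit in both replicates.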
# Legend:
# [1] = Her2 expression decrease, cell viability multiplex – SKBR3 breast tumor cells, AlphaScreen, ATP viability, primary screen (AID 461;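 active = Her2 level under about 52% in both replicate screens, with viability over 70% of control, limit read from the data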;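 for Her2 level: lower value means less Her2 protein in the cells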;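 for viability: percent of carrier control wells set as 100% viability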); settings: SKBR3 Her2 protein level, 18-24 h, measured here: SKBR3 viability, ATP luminescence, at 10 µM
# [2] = biological target: Receptor tyrosine-protein kinase erbB-2 (Homo sapiens) (UniProt P04626); experiment: as above; settings: 18-24 h, at 10 µM, stronger effect = lower value
# [3] = reduced viability of SK-BR-3 breast cancer cells – cell-based, 24 h, human, pilot screen (AID 572;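 active = viability at or below 10% of carrier control in both of two separate runs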;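 note: compound exposure lasted between 18 and 24 h rather than exactly 24 h; 100% = carrier-treated control wells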); settings: SK-BR-3 viability, CellTiter-Glo luminescence, at 10 µM, stronger effect = lower value
# [4] = HUVEC growth inhibition – cell-based, human, primary screen (AID 575;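 active = viability at or below 30% in both replicate assays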;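 note: 100% = median of untreated cell wells with 0.1% DMSO on each plate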); settings: HUVEC proliferation, CellTiter-Glo luminescence, 72 h; at 10 µM; stronger effect = lower value
# In short: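 Material: primary human umbilical vein endothelial cells / Schedule: 72 h exposure, 37 °C, 5% CO2, 30 min RT equilibration / Signal: ATP-based CellTiter-Glo luminescent read / Read-out basis: percent of median DMSO-control luminescence / Control set: 32 DMSO-only cell-control wells (high), 32 MePR drug-control wells (low) per plate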
# [5] = H69AR cell proliferation blockers – human, duplicate replicates, primary screen (AID 580); settings: H69AR lung tumor cells viability, ATP luminescence, 72 h; at 10 µM; stronger effect = lower value;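 note: 100% = mean luminescence of untreated wells and 0% = no signal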
# [6] = MRP1 drug-resistance reversers in H69AR cells – cell-based, doxorubicin co-treatment, pilot screen (AID 601;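 active = viability loss from added drug above about 55%, and viability with drug at most 40%, in both replicates, limit read from the data, passing the limit was not always enough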); settings: CellTiter-Glo, 72 h, at 10 µM; for differential viability (reversal): stronger effect = higher value
# [7] = yeast transport mutant growth inhibition pilot in 384-well plates, post-Golgi transport modulator project (AID 636; in the data active = inhibition above about 31%); settings: absorbance 615 nm, about 18 h, stronger effect = higher value
# [8] = growth suppression of yeast trafficking mutant, preliminary HTS, modulators of trafficking downstream of Golgi apparatus project, 1536-format plate, OD 615 nm (AID 637; in the data active = inhibition above about 30%); settings: yeast transport mutant growth, absorbance 615 nm, 18 h; stronger effect = higher value
# [9] = H69AR cells + 2 uM doxorubicin, measured here: viability with 2 uM doxorubicin, stronger effect = lower value
# [10] = H69AR cells, compound alone cytotoxicity
# Chain of Receptor tyrosine-protein kinase erbB-2 (Homo sapiens) (P04626 whole entry, looked up): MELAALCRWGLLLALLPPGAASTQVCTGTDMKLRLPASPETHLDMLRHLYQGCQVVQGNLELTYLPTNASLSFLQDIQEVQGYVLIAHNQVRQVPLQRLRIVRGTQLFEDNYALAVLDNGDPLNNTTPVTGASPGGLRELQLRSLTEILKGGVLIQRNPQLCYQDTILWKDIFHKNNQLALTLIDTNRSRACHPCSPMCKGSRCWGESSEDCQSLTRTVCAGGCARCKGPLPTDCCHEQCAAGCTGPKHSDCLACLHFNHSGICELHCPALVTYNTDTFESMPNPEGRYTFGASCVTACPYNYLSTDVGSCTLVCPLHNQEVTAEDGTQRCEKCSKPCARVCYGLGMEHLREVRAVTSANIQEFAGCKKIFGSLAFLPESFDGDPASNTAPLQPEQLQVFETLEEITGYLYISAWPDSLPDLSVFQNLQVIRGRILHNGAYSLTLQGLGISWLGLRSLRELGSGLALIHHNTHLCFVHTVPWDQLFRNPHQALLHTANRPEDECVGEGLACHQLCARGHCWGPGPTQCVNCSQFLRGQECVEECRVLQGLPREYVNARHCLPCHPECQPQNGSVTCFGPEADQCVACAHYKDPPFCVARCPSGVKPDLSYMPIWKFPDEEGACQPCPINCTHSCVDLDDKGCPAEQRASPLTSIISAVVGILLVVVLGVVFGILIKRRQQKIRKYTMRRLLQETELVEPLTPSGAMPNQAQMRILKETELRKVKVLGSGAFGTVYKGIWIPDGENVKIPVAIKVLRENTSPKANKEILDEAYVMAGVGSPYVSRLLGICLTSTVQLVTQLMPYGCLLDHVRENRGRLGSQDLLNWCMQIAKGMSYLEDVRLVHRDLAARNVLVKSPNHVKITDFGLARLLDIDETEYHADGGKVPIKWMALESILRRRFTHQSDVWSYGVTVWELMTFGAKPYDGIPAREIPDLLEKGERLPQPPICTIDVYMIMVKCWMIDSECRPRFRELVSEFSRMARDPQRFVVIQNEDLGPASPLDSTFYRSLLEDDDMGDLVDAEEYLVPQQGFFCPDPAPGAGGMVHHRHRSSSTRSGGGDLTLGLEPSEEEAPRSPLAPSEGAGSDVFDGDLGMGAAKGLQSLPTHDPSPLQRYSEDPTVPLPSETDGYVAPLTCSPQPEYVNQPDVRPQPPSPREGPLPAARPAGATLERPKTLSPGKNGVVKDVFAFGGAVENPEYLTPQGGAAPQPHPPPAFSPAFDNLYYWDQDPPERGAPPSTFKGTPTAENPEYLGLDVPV
Structure (SMILES),viability [1] [%],Her2 level [2],viability [3],viability [4],viability [5],differential viability (reversal) ([6]; H69AR cells + 2 uM doxorubicin),"viability [6, 9] [%]","viability [6, 10] [%]",inhibition [7],inhibition [8]
CCOC(=O)c1ccc(NC(=O)CSc2nnc(COc3ccccc3)n2C)cc1,110,113% (inactive),110% (inactive),85.3% (inactive),107% (inactive),8.77% (inactive),98.1,107,-1.3% (inactive),-9.67% (inactive)
COc1ccccc1NC(=O)CC(NCc1ccccc1)C(=O)O (stereo not given),108,80% (inactive),108% (inactive),110% (inactive),89.1% (inactive),-2.06% (inactive),91.2,89.1,-7.43% (inactive),-3% (inactive)
Cn1cnnc1Sc1nc2c(c(=O)n(C)c(=O)n2C)n1C,87,98.5% (inactive),87% (inactive),107% (inactive),102% (inactive),5.7% (inactive),96.5,102,-0.79% (inactive),-9.09% (inactive)
CCOc1ccc(CCNC(=O)CCc2nc(-c3ccc(OC)cc3)no2)cc1OCC,86.5,104% (inactive),86.5% (inactive),81.9% (inactive),94.3% (inactive),-5.12% (inactive),99.4,94.3,-1.05% (inactive),3.17% (inactive)
COc1ccccc1N1CCN(C/C(O)=C(\C#N)c2nc(-c3ccccc3)cs2)CC1,94,108% (inactive),94% (inactive),84.1% (inactive),90.8% (inactive),-6.43% (inactive),97.2,90.8,0.55% (inactive),12.5% (inactive)
O=c1cc(C(F)F)oc2c1ccc1ccccc12,93.5,98.5% (inactive),93.5% (inactive),74.8% (inactive),81.7% (inactive),-9.89% (inactive),91.6,81.7,-0.91% (inactive),2.33% (inactive)
CCn1c(=O)cc(SCC(=O)Nc2ccc3c(c2)OCO3)c2ccccc21,97,88% (inactive),97% (inactive),64.1% (inactive),87.9% (inactive),3.51% (inactive),84.4,87.9,-2.5% (inactive),-10.5% (inactive)
COc1ccc(Cc2nc(-c3ccc(Br)cc3)no2)cc1,72.5,106% (inactive),72.5% (inactive),92.8% (inactive),98.2% (inactive),-2.99% (inactive),101,98.2,-0.13% (inactive),-12.3% (inactive)
C/C(=C\C(=O)c1ccc(F)cc1)Nc1ccc(N2CCOCC2)cc1,89.5,97% (inactive),89.5% (inactive),114% (inactive),90.9% (inactive),1.85% (inactive),89.1,90.9,-4.4% (inactive),-0.65% (inactive)
Nc1nnc(SCCOc2ccccc2)s1,86.5,80% (inactive),86.5% (inactive),72.1% (inactive),97.4% (inactive),9.2% (inactive),88.2,97.4,-3.82% (inactive),-2.73% (inactive)
O=C(Nc1cccc2ncccc12)c1ccc2c(c1)OCCO2,84,104% (inactive),84% (inactive),100% (inactive),104% (inactive),11.7% (inactive),92.1,104,-1.17% (inactive),-3% (inactive)
CCOC(=O)c1[nH]c(C)c(C(=O)Nc2cc(OC)ccc2OC)c1C,81,65% (inactive),81% (inactive),47.4% (inactive),25.5% (active),-45.8% (inactive),71.3,25.5,-2.24% (inactive),-4.92% (inactive)
CCCCC(CC)C(=O)Nc1ccccc1C#N (stereo not given),96,95% (inactive),96% (inactive),98.6% (inactive),89.1% (inactive),8.93% (inactive),80.1,89.1,-4.34% (inactive),4.29% (inactive)
O=C(COn1nnc2ccc(C(F)(F)F)cc21)Nc1nnc(-c2ccccc2)o1,87,92.5% (inactive),87% (inactive),68.2% (inactive),97.8% (inactive),15.5% (inactive),82.3,97.8,-7.76% (inactive),-3.27% (inactive)
N#Cc1nc(-c2cccs2)oc1NCc1ccc(Cl)cc1,111,88.5% (inactive),111% (inactive),64.9% (inactive),73.8% (inactive),-14.1% (inactive),87.9,73.8,-5.66% (inactive),0.65% (inactive)
CC(C)OP(=O)(c1ccc(N(C)C)cc1)C(O)c1ccccc1F (stereo not given),128,113% (inactive),128% (inactive),103% (inactive),106% (inactive),19% (inactive),87.5,106,-4.93% (inactive),3.06% (inactive)
